KCNK9 inh – human KCNK9 channel inhibition | Q9NPC2 | HEK293 KCNK9, FluxOR thallium flux fluorescence; stronger effect = lower value | B-score at 10 µM | 310,000 tested, 1.2% active | AID 488922;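 active = ratio B-score over 3 SD below the library mean, with starting fluorescence within 5 SD of its mean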;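 also: negative B-score means less thallium flux so channel inhibition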
KCNQ1 act – human KCNQ1 channel potentiation or activation; P51787; CHO-K1 KCNQ1, thallium flux FluxOR fluorescence; stronger effect = higher value; B-score at 10 µM; 310,000 tested, 0.35% active;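 active = fluorescence ratio B-score, a plate-corrected score, at least three library SD, with initial intensity B-score within 5 SD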
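assay system = CHO-K1 cells stably expressing KCNQ1 | medium = assay buffer, equal DMSO in all wells | timing = 37 °C overnight plating, 90-min dark dye load, 20-min compound pretreatment | measured by = kinetic FluxOR thallium fluorescence, 10-s 1-Hz baseline, 110-s post-stimulus read | measure = fluorescence change relative to baseline, converted to B score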
Kir21 inh – inhibitors of mouse Kir2.1 inward-rectifier potassium channel; 310,000 tested, 0.85% active; AID 1672; P35561; B-score at 10 µM; HEK293-Kir2.1, FluxOR thallium flux fluorescence; stronger effect = lower value;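 active = fluorescence ratio B-score at or below minus 3 SD of library scores, with starting-brightness B-score within 2 SD, cut at about -4.2 in these data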;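 also: channel flux triggered by added potassium and thallium sulfate stimulus; B-score of peak minus minimum fluorescence over baseline after thallium stimulus; more negative B-score means stronger Kir2.1 block with less thallium influx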
Target sequence (P35561 whole entry, looked up): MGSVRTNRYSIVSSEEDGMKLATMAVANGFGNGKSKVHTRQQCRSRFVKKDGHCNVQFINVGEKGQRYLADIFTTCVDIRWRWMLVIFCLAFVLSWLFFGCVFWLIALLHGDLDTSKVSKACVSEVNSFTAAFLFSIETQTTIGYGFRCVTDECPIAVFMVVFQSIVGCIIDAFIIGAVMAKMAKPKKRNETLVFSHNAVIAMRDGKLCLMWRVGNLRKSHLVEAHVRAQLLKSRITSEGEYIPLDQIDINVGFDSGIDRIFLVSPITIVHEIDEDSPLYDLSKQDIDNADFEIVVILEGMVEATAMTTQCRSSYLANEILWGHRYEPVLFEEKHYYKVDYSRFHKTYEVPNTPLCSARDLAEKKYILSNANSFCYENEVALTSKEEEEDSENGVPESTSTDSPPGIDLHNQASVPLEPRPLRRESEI
hERG rescue – shields human hERG channel from block by proarrhythmic agents | Q12809 | CHO-hERG, FluxOR thallium flux, dofetilide IC70 present | activation (rescue from dofetilide block), less the hit threshold, % at 10 µM | 310,000 tested, 0.51% active;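 active = activation above the mean of controls blocked by dofetilide plus 5 SD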;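 also: thallium influx through hERG after potassium depolarization seen as dye fluorescence rise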
KCNK3 inh – human KCNK3 channel inhibition, primary screen | O14649 | CHO-KCNK3 thallium flux, FluxOR fluorescence; stronger effect = lower value | B-score at 10 µM | 340,000 tested, 0.84% active | AID 602410;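 active = B-score under library mean minus 4 SD, starting fluorescence ratio at most library mean plus 5 SD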;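 also: more negative B-score means stronger inhibition of thallium flux through KCNK3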
KCNQ1 block – human KCNQ1 channel inhibition; P51787; CHO-K1 KCNQ1, FluxOR thallium flux fluorescence; stronger effect = higher value; B-score at 10 µM; 310,000 tested, 1.3% active; AID 2642;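 active = compounds whose thallium flux B-score, printed positive for inhibition, exceeds three library SD while starting fluorescence stays within three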;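 also: channel opened by potassium depolarization with thallium stimulus after 20 min compound exposure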
KCNK9 block conf – confirmation of human KCNK9 potassium channel inhibitors; shares compounds with KCNK9 inh; inhibition, % at 10 µM; 4,900 tested, 43% active; HEK293 KCNK9 cells, FluxOR thallium flux fluorescence;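 active = thallium signal inhibited by more than 5 SD of the compound-free buffer control wells, on both duplicate plates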;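 also: 0% = assay buffer control wells without compound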
Kir2-1 spec – selectivity of KCNK9 modulators against mouse Kir2.1. inhibition, % at 10 µM. shares compounds with KCNK9 inh. Kir2.1 cells, FluxOR thallium flux fluorescence. 4,900 tested, 4% active;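 active = thallium signal drop more than 5 SD beyond the mean of the no-compound control wells, seen in both duplicate plates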;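 also: signal is fluorescence rise after thallium addition divided by baseline fluorescence; plate controls were assay buffer only for no effect and full block by chlorpromazine control for full effect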
KCNK9 uninduced – second counter-screen for KCNK9 modulators: effect in non-induced cells. 4,900 tested, 40% active. non-induced KCNK9-HEK293, FluxOR thallium flux. inhibition, % at 10 µM. shares compounds with KCNK9 inh;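 active = thallium signal drop beyond 5 SD of the untreated control mean, on both duplicate plates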;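 also: plate controls were buffer only IC0 wells for no effect and SID17386958 at its maximal inhibitory level for full effect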
KCNK3 confirm – confirmation of human KCNK3 two-pore domain potassium channel inhibitors | shares compounds with KCNK3 inh | CHO-KCNK3 thallium flux, FluxOR fluorescence; 0% buffer, 100% carvedilol maximal block | ratio percent of control, % at 10 µM | 2,400 tested, 99% active | AID 651638;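 active = ratio percent of control, averaged over triplicates, above buffer control mean plus 5 SD, cut at about 64% in these data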;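 also: ratio is the fluorescence rise from min to max over baseline after thallium stimulus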
KCNK3 uninduced – KCNK3 inhibitor counter-screen hit in non-induced cells | shares compounds with KCNK3 inh | non-induced KCNK3 parental cells, FluxOR thallium flux; stronger effect = lower value | thallium flux ratio (lower = more inhibition) at 10 µM | 2,400 tested, 40% active;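 active = thallium flux ratio, averaged over three wells, more than 5 SD below the buffer control mean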;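 also: host cells are CHO cells without KCNK3 induction; ratio is peak minus trough fluorescence over baseline then normalized to buffer controls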
Active calls of the source: *. The list is not random: actives were taken first. Their share in the collection is about 3.7%.

What do the screens show for `CC(Nc1nc(-c2ccccc2)nc2ccccc12)c1ccccc1` (stereo not drawn)?
KCNK9 inh: -8.94*; KCNQ1 act: inactive; Kir21 inh: 0.45; hERG rescue: -19.8; KCNK3 inh: -11.2*; KCNQ1 block: inactive; KCNK9 block conf: inactive; Kir2-1 spec: inactive; KCNK9 uninduced: 36.0%*; KCNK3 confirm: 102.3*; KCNK3 uninduced: inactive

What do the screens show for `COc1ccc(CN(C(=O)CSc2nnc(-c3c[nH]c4ccccc34)o2)c2ccc(F)cc2)cc1OC`?
KCNK9 inh: -8.81*; KCNQ1 act: inactive; Kir21 inh: -0.7; hERG rescue: -16.9; KCNK3 inh: -13.9*; KCNQ1 block: inactive; KCNK9 block conf: inactive; Kir2-1 spec: inactive; KCNK9 uninduced: inactive; KCNK3 confirm: 105.3*; KCNK3 uninduced: 0.13*

How did CCOc1ccc(OCC)c(NC(=O)C2CCN(c3cnccn3)CC2)c1 do in these assays?
KCNK9 inh: inactive; KCNQ1 act: inactive; Kir21 inh: 0.53; hERG rescue: -8.2; KCNK3 inh: inactive; KCNQ1 block: inactive

What do the screens show for `COC(=O)c1cc(OC)c(OC)cc1NC(=S)N1CCN(C/C=C/c2ccccc2)CC1`?
KCNK9 inh: inactive; KCNQ1 act: inactive; Kir21 inh: -0.56; hERG rescue: -10.9; KCNK3 inh: inactive; KCNQ1 block: inactive; KCNK9 block conf: inactive; Kir2-1 spec: inactive; KCNK9 uninduced: inactive

What do the screens show for `Cc1nn(Cc2ccc(C(=O)Nc3nc4c(C)cccc4s3)o2)c(C)c1Br`?
KCNK9 inh: -13.5*; KCNQ1 act: inactive; Kir21 inh: -0.1; hERG rescue: -2.4; KCNK3 inh: -9.92*; KCNQ1 block: inactive; KCNK9 block conf: 43.5%*; Kir2-1 spec: inactive; KCNK9 uninduced: inactive; KCNK3 confirm: 87.7*; KCNK3 uninduced: inactive

How did COCCn1c(=NC(=O)CSC(C)=O)sc2cc(OC)ccc21 do in these assays?
KCNK9 inh: -15.5*; KCNQ1 act: inactive; Kir21 inh: 0.05; hERG rescue: -10.4; KCNK3 inh: -8.95*; KCNQ1 block: inactive; KCNK9 block conf: 60.0%*; Kir2-1 spec: inactive; KCNK9 uninduced: 25.5%*; KCNK3 confirm: 92.7*; KCNK3 uninduced: inactive

Results for O=C(c1ccc(Cl)c(S(=O)(=O)N2CCCCC2)c1)N1CCN(Cc2ccccc2)CC1 ?
KCNK9 inh: inactive; KCNQ1 act: inactive; Kir21 inh: -0.57; hERG rescue: -3.3; KCNK3 inh: inactive; KCNQ1 block: inactive; KCNK9 block conf: inactive; Kir2-1 spec: inactive; KCNK9 uninduced: inactive

How did CCn1nc(C(=O)Nc2cccc3ccccc23)c(Cl)c1Cl do in these assays?
KCNK9 inh: -10.4*; KCNQ1 act: inactive; Kir21 inh: -1.11; hERG rescue: -16.8; KCNK3 inh: inactive; KCNQ1 block: inactive; KCNK9 block conf: 49.0%*; Kir2-1 spec: inactive; KCNK9 uninduced: 36.0%*; KCNK3 confirm: 126.3*; KCNK3 uninduced: 0.16*

What do the screens show for `O=C(O)c1ccc(-n2c(-c3ccc(Br)cc3)n[nH]c2=S)cc1`?
KCNK9 inh: inactive; KCNQ1 act: inactive; Kir21 inh: -1.78; hERG rescue: -9.3; KCNK3 inh: inactive; KCNQ1 block: inactive

From PubChem BioAssay
